Test results from PMC5299035 (Drug development research, 2016).

Assays:
Assay type in all cases: cell-based
[1] = test system: human neutrophils; assay: Ca2+ mobilization assay in human neutrophils; settings: for Ca2+ flux human neutrophils efficacy: % of the response induced by 5 nM fMLF; for EC50: Homo sapiens, Neutrophil, read-out: Ca2+ flux human neutrophils EC50
Summary of the method: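 Neutrophils from healthy donors were purified by dextran sedimentation, Histopaque 1077 gradient and hypotonic red-cell lysis (>95% pure, >98% viable). After Fluo-4 AM loading (1.25 μg/mL final, 30 min, 37 °C, dark), cells were seeded at 2 × 10^5/well in HBSS with Ca2+/Mg2+. Fluorescence (485/538 nm) was tracked every 5 s for 240 s at room temperature. Maximum change over baseline was normalised, and EC50 came from a 5-6-point nonlinear fit.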

[2] = molecular target: T1, FPR1 (Homo sapiens, UniProt P21462); assay: Ca2+ mobilization assay in FPR1-HL60 cells; settings: for Ca2+ flux FPR1-HL60 efficacy: % of the response induced by 5 nM fMLF; for Emax: read-out: Ca2+ flux FPR1-HL60 efficacy
T1 sequence (P21462 1-350): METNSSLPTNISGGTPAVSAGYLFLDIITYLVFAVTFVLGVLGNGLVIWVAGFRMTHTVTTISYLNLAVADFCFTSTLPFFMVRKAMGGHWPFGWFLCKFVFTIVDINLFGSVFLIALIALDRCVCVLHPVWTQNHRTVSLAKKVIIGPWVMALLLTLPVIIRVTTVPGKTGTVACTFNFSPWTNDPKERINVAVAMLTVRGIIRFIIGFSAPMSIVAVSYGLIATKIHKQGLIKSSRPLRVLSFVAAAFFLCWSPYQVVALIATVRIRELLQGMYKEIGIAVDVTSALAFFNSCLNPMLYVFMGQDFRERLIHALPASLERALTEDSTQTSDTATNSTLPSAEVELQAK
Summary of the method: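 FPR1-transfected HL60 cells were grown in RPMI 1640 with 10% heat-inactivated FCS, 10 mM HEPES and G418 (1 mg/mL). Cells were loaded with Fluo-4 AM (1.25 μg/mL final) for 30 min at 37 °C in the dark, then washed and seeded in HBSS+ at 2 × 10^5 cells/well. Fluorescence (485/538 nm) was read every 5 s for 240 s at room temperature after compound addition. Peak rise over baseline was set against 5 nM fMLF (100%). EC50 came from nonlinear regression of 5-6-point curves, mean of three independent experiments. No activity meant no response within 2 min (limits: efficacy >20%, EC50 <50 μM).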

[3] = molecular target: T2, FPR2 (Homo sapiens, UniProt P25090); assay: Ca2+ mobilization assay in FPR2-HL60 cells; settings: for Ca2+ flux FPR2-HL60 efficacy: % of the response induced by 5 nM WKYMVm; for Emax: read-out: Ca2+ flux FPR2-HL60 efficacy
T2 sequence (P25090 1-351): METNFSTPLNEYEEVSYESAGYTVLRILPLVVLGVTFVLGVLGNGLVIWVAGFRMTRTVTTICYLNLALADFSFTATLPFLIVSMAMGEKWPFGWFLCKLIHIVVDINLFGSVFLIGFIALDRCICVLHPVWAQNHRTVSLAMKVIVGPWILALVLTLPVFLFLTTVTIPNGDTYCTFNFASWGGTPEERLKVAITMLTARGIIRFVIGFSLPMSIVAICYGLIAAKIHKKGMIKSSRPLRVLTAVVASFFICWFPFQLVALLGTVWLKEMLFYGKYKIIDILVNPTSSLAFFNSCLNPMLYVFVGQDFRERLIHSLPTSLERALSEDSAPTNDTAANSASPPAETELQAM
Summary of the method: (§1)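 FPR2- or FPR3-transfected HL60 cells were grown in RPMI 1640 with 10% heat-inactivated FCS and G418 1 mg/mL. Cells were loaded with Fluo-4 AM (1.25 μg/mL final) for 30 min at 37 °C in the dark, washed, and seeded at 2 × 10^5 cells/well in HBSS+. Fluorescence (ex 485/em 538 nm) was read every 5 s for 240 s at room temperature. Peak rise over baseline was normalised to the reference agonist. EC50 came from 5-6-point nonlinear regression over three independent experiments.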

[4] = molecular target: T3, FPR3 (Homo sapiens, UniProt P25089); assay: Ca2+ mobilization assay in FPR3-HL60 cells; settings: for Ca2+ flux FPR3-HL60 efficacy: % of the response induced by 10 nM WKYMVm; for Emax: read-out: Ca2+ flux FPR3-HL60 efficacy
T3 sequence (P25089 1-353): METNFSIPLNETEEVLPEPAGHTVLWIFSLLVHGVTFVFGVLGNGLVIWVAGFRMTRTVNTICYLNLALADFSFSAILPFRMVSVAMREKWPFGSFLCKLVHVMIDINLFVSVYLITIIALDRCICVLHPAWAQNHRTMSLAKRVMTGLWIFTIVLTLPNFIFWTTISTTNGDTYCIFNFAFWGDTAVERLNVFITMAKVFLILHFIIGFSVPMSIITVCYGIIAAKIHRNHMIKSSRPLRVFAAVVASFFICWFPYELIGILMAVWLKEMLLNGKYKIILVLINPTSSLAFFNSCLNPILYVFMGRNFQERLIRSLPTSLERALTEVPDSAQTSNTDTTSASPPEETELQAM
Summary of the method: as §1

[5] = molecular target: T4, mouse Fpr1 (Mus musculus, UniProt P33766); assay: Ca2+ mobilization assay in mFpr1-RBL cells; settings: for Ca2+ flux mFpr1-RBL efficacy: % of the response induced by 10 nM WKYMVm; for Ca2+ flux mFpr1-RBL EC50: RBL cells transfected with mouse Fpr1, N.A. = no activity
T4 sequence (P33766 1-364): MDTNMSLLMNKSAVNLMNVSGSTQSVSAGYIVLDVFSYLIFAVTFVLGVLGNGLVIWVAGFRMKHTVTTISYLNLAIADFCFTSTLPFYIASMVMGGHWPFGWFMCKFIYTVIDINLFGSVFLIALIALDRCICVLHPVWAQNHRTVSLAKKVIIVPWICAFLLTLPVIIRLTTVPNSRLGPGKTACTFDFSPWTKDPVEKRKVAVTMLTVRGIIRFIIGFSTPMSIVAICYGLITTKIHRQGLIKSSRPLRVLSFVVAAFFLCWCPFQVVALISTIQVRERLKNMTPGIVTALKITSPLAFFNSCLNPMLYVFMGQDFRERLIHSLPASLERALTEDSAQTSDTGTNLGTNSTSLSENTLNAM
Summary of the method: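 RBL-2H3 rat basophilic leukemia cells transfected with mouse Fpr1 were kept in DMEM with 20% FBS and G418 250 μg/ml. Cells were dye-loaded with Fluo-4 AM (1.25 μg/mL final) for 30 min at 37 °C and plated at 2 × 10^5/well in HBSS+. Fluorescence (485/538 nm) was followed every 5 s for 240 s at room temperature. Peak over baseline was normalised, and EC50 was taken by 5-6-point nonlinear regression, averaged from three independent experiments.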

[6] = test system: mouse neutrophils; assay: Ca2+ mobilization assay in mouse neutrophils; settings: for Ca2+ flux mouse neutrophils efficacy: % of the response induced by 10 nM WKYMVm; for Ca2+ flux mouse neutrophils EC50: N.A. = no activity (no response during first 2 min)
Summary of the method: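 Bone marrow was flushed from BALB/c mouse tibias and femurs and separated on a Percoll gradient (45/50/55/62/81%, 1600g, 30 min, 10 °C). Red cells were removed over Histopaque 1119. Neutrophils were loaded with Fluo-4 AM (1.25 μg/mL final) for 30 min at 37 °C, seeded in HBSS+ at 2 × 10^5 cells/well, and read at 485/538 nm every 5 s for 240 s at room temperature. Responses were normalized to 10 nM WKYMVm. EC50 came from nonlinear regression of 5-6-point curves, three experiments.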

[7] = molecular target: T5, mouse Fpr2 (Mus musculus, UniProt O88536); assay: Ca2+ mobilization assay in mFpr2-RBL cells; settings: for Ca2+ flux mFpr2-RBL efficacy: % of the response induced by 10 nM WKYMVm; for Ca2+ flux mFpr2-RBL EC50: RBL cells transfected with mouse Fpr2, N.A. = no activity
T5 sequence (O88536 1-351): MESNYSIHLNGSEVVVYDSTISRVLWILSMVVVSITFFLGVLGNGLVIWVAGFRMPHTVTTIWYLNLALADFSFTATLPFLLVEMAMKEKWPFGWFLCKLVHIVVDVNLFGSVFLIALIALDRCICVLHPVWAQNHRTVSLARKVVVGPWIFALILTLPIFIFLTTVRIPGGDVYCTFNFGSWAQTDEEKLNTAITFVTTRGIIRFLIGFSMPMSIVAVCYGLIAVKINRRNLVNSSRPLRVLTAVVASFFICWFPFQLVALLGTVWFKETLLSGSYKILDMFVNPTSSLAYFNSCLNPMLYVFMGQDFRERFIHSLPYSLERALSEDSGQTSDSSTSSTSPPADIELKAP
Summary of the method: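 RBL-2H3 cells stably expressing mouse Fpr2 were grown in DMEM with 20% FBS, 10 mM HEPES and G418 (250 μg/ml). Fluo-4 AM (1.25 μg/mL final) was loaded for 30 min at 37 °C in the dark. Cells were seeded in HBSS+ at 2 × 10^5 cells/well, and fluorescence (485/538 nm) was read every 5 s for 240 s at room temperature. Peak rise was normalized to 10 nM WKYMVm (100%). EC50 came from nonlinear regression of 5-6-point curves over three independent experiments.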

SMILES	Ca2+ flux human neutrophils efficacy [1] [%]	Ca2+ flux FPR1-HL60 efficacy [2] [%]	Ca2+ flux FPR2-HL60 efficacy [3] [%]	Ca2+ flux FPR3-HL60 efficacy [4] [%]	Ca2+ flux mFpr1-RBL efficacy [5] [%]	Ca2+ flux mouse neutrophils efficacy [6] [%]	Ca2+ flux mFpr2-RBL efficacy [7] [%]	EC50 [1] [nM]	Emax [2] [%]	Emax [3] [%]	EC50 [4] [nM]	Emax [4] [%]	Ca2+ flux mouse neutrophils EC50 [6]	Ca2+ flux mFpr1-RBL EC50 [5]	Ca2+ flux mFpr2-RBL EC50 [7]	EC50 [7] [nM]	EC50 [2] [nM]	EC50 [3] [nM]
CC1=NN(CC(=O)Nc2ccc(Br)cc2)C(=O)CC1C (racemic) [(±)-6a, (±)N-(4-Bromophenyl)-2-[3,4-dimethyl-6-oxo-5,6-dihydropyridazin-1(4H)-yl]acetamide]	115	60	120	150	70													
CC1=NN(CC(=O)Nc2ccc(Br)cc2)C(=O)CC1c1ccccc1 (racemic) [(±)-6b, (±)N-(4-Bromophenyl)-2-[3-methyl-6-oxo-4-phenyl-5,6-dihydropyridazin-1(4H)-yl]acetamide]	75	90	110	120	60	160	220											
COc1cccc(Cc2c(C)c(C)nn(CC(=O)Nc3ccc(Br)cc3)c2=O)c1 [4a, N-(4-Bromophenyl)-2-[5-(3-methoxybenzyl)-3,4-dimethyl-6-oxopyridazin-1(6H)-yl]acetamide]								6 ± 2	85	80	40 ± 11	165	complete inactivity	complete inactivity	complete inactivity			
COc1ccc(Cc2c(C)c(C)nn(CC(=O)Nc3ccc(Br)cc3)c2=O)cc1 [4b, N-(4-Bromophenyl)-2-[5-(4-methoxybenzyl)-3,4-dimethyl-6-oxopyridazin-1(6H)-yl]acetamide]								270 ± 25	60	95	130 ± 32	100	complete inactivity	complete inactivity	complete inactivity			
COc1cccc(Cc2c(-c3ccccc3)c(C)nn(CC(=O)Nc3ccc(Br)cc3)c2=O)c1 [4f, N-(4-Bromophenyl)-2-[5-(3-methoxybenzyl)-3-methyl-6-oxo-4-phenylpyridazin-1(6H)-yl]acetamide]						95	180	5400 ± 260	160							28800 ± 5200		
Cc1cc(=O)n(CC(=O)Nc2ccc(Br)cc2)nc1C [7a, N-(4-Bromophenyl)-2-[3,4-dimethyl-6-oxopyridazin-1(6H)-yl]acetamide]						70		2000 ± 290	110	90							5700 ± 2100	510 ± 190
Cc1nn(CC(=O)Nc2ccc(Br)cc2)c(=O)cc1-c1ccccc1 [7b, N-(4-Bromophenyl)-2-[3-methyl-6-oxo-4-phenylpyridazin-1(6H)-yl]acetamide]						75		200 ± 56		115	970 ± 230	95						150 ± 52
